Reference: ChEMBL document CHEMBL2384997, “2-(1H-Pyrazol-4-yl)acetic acids as CRTh2 antagonists” (Bioorg Med Chem Lett, 2013)
In brackets after ≈: the same amount, converted by molar mass.

Tests used:
[1] = target: T1, Prostaglandin D2 receptor 2 (Homo sapiens, UniProt Q9Y5Y4); test: Antagonist activity at CRTh2 receptor (unknown origin) overexpressed in CHOK1 cell membranes assessed as inhibition of [35S]-GTPgammaS binding preincubated for 1 hr followed by 50 nM PGD2 and 0.1 nM [35S]-GTPgammaS addition measured after 2 hrs by liquid scintillation counting analysis; type: functional, CHO-K1
T1 sequence (Q9Y5Y4 whole entry): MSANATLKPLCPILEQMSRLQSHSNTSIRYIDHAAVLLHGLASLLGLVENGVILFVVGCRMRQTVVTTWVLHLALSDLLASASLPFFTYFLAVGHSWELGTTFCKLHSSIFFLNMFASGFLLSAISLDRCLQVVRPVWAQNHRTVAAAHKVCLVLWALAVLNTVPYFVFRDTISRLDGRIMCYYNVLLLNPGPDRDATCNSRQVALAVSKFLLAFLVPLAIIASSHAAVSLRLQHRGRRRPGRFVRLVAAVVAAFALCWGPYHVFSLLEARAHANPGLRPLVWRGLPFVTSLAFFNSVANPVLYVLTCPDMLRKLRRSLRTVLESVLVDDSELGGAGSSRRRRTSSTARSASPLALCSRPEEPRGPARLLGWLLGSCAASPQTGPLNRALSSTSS

[2] = target: T2, Prostaglandin D2 receptor (Homo sapiens) (UniProt Q13258); test: Inhibition of DP1 receptor (unknown origin) at 10 uM relative to control
T2 sequence (whole entry): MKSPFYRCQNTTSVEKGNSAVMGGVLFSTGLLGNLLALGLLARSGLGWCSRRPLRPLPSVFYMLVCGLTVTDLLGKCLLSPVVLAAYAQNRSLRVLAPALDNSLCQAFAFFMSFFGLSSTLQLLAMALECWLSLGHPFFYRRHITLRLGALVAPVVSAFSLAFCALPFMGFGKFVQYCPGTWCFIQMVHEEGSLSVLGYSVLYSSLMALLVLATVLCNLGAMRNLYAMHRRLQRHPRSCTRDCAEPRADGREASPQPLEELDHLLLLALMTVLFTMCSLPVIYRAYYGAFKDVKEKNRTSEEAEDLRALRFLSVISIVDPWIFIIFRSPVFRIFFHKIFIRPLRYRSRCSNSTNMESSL

[3] = target: T3, Thromboxane A2 receptor (Homo sapiens) (UniProt P21731); test: Inhibition of thromboxane A2 receptor (unknown origin) at 10 uM relative to control
T3 sequence (whole entry): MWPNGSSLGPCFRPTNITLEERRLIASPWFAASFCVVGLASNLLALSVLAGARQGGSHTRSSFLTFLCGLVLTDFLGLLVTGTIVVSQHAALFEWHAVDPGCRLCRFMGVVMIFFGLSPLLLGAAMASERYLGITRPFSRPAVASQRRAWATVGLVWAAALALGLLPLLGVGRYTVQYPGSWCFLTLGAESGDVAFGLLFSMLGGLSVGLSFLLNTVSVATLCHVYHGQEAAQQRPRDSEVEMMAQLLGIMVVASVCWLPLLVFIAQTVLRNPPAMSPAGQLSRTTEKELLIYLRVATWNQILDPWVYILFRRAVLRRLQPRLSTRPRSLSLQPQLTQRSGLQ

[4] = Apparent permeability from basolateral to apical side in human Caco2 cells; type: ADME, cell-based; settings: Caco-2
[5] = Clearance in rat at 0.5 mg/kg, iv; type: ADME, organism-based; parameters: dose 0.5 mg/kg, route intravenous; settings: in vivo
[6] = Oral bioavailability in rat at 1 mg/kg; type: ADME, organism-based; settings: in vivo
[7] = AUC ( 0 to 24 hrs) in rat at 0.5 mg/kg, iv; type: ADME, organism-based; parameters: time < 24 hr, dose 0.5 mg/kg, route intravenous; settings: plasma
[8] = Solubility of the compound at pH 1; type: physicochemical; settings: buffer
[9] = Apparent permeability from apical to basolateral side in human Caco2 cells; type: ADME, cell-based; settings: Caco-2
[10] = Lipophilicity , log D of the compound at pH 7.4 by shake-flask method; type: physicochemical; settings: buffer
Outline: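 logD at pH 7.4 by shake-flask.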

[11] = Half life in rat at 0.5 mg/kg, iv; type: ADME, organism-based; parameters: dose 0.5 mg/kg, route intravenous; settings: in vivo
[12] = Volume of distribution at steady state in rat at 0.5 mg/kg, iv; type: ADME, organism-based; parameters: dose 0.5 mg/kg, route intravenous; settings: in vivo, read-out: Vdss
[13] = target: T4, Prostaglandin D2 receptor 2 (Homo sapiens) (UniProt Q9Y5Y4); test: Ratio of IC50 for CRTh2 receptor in human whole blood assessed as inhibition of PGD2-induced eosinophil shape change to IC50 for CRTh2 receptor (unknown origin) overexpressed in CHOK1 cells assessed as inhibition of [35S]-GTPgammaS binding; type: functional, cell-based; settings: CHO-K1
T4 sequence (whole entry): T1 sequence (Q9Y5Y4 whole entry)

[14] = Dissociation constant, pKa of the compound by potentiometric method; type: physicochemical
Outline: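 pKa determined potentiometrically.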

[15] = Solubility of the compound at pH 7.4; type: physicochemical; settings: buffer
[16] = target: T4, Prostaglandin D2 receptor 2 (Homo sapiens); settings: CHO-K1
[17] = AUC ( 0 to 24 hrs) in rat at 1 mg/kg, iv; type: ADME, organism-based; parameters: time < 24 hr, dose 1 mg/kg, route intravenous; settings: plasma
[18] = Terminal half life in rat at 1 mg/kg, iv; type: ADME, organism-based; parameters: dose 1 mg/kg, route intravenous; settings: in vivo, read-out: beta t1/2 (converted)
[19] = Volume of distribution at steady state in rat at 1 mg/kg, iv; type: ADME, organism-based; parameters: dose 1 mg/kg, route intravenous; settings: in vivo, read-out: Vdss
[20] = Clearance in rat at 1 mg/kg, iv; type: ADME, organism-based; parameters: dose 1 mg/kg, route intravenous; settings: in vivo
[21] = Oral bioavailability in rat at 10 mg/kg; type: ADME, organism-based; settings: in vivo
[22] = Plasma protein binding in human by rapid equilibrium dialysis method; type: ADME, cell-free; settings: read-out: PPB
Outline: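 Protein binding by equilibrium dialysis; human plasma diluted to 10%.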

[23] = Plasma protein binding in rat by rapid equilibrium dialysis method; type: ADME, cell-free; settings: read-out: PPB (converted)
[24] = target: T1, Prostaglandin D2 receptor 2; test: Antagonist activity at CRTh2 receptor overexpressed in CHOK1 cell membranes assessed as inhibition of [35S]-GTPgammaS binding in presence of 1% human serum albumin

Cc1c(CC(=O)O)c(-c2ccccc2)nn1S(=O)(=O)c1ccc(Cl)c(Cl)c1
IC50 ([1]; read-out: IC50): 1600 nM

Cc1c(CC(=O)O)c(=O)[nH]n1Cc1ccccc1S(=O)(=O)c1ccccc1
inhibition [2]: < 40% | inhibition [3]: < 40%

COc1ccc(S(=O)(=O)c2ccc(F)cc2)c(Cn2nc(-c3ccccc3)c(CC(=O)O)c2C)c1
IC50 ([1]; read-out: IC50): 36 nM

Cc1nn(-c2cccc(NC(=O)[C@H]3C[C@@H]3c3ccccc3)c2)c(C)c1CC(=O)O
Papp B→A [4]: 6 ×10⁻⁶ cm/s | clearance [5]: 2.5 mL/min/kg | bioavailability [6]: 12% | AUC(0-t) at 24 h [7]: 3360 ng·h/mL | solubility [8]: 500 µg/mL (≈ 1280 µM) | Papp A→B [9]: 3 ×10⁻⁶ cm/s | logD [10]: 0.9 | half-life [11]: 78 min | Vd [12]: 0.14 L/kg | IC50 ([1]; read-out: IC50): 230 nM | Ratio IC50 [13]: 10 | pKa [14]: 4.2 | solubility [15]: 800 µg/mL (≈ 2050 µM)

O=C(O)Cc1cn(C(c2ccc(F)cc2)c2ccc(F)cc2)nc1-c1ccncc1
IC50 ([1]; read-out: IC50): 290 nM

Cc1nn(Cc2ccccc2S(=O)(=O)c2ccccc2)c(C)c1CC(=O)O
inhibition [2]: < 40% | inhibition [3]: < 40% | IC50 ([1]; read-out: IC50): 81 nM | T1/2 [16]: 2 min

Cc1c(CC(=O)O)c(-c2ccccc2)nn1Cc1ccc2ccccc2n1
IC50 ([1]; read-out: IC50): 870 nM

Cc1nn(Cc2ccc(S(C)(=O)=O)cc2)c(C)c1CC(=O)O
IC50 ([1]; read-out: IC50): 5000 nM

Cc1c(CC(=O)O)c(-c2ccccc2)nn1C(c1ccc(F)cc1)c1ccc(F)cc1
IC50 ([1]; read-out: IC50): 1100 nM

Cc1c(CC(=O)O)c(-c2ccccc2)nn1Cc1ccccc1S(=O)(=O)N(C)C
IC50 ([1]; read-out: IC50): 850 nM

COc1c(CC(=O)O)c(C)nn1-c1cccc(NC(=O)[C@H]2C[C@@H]2c2ccccc2)c1
IC50 ([1]; read-out: IC50): 1600 nM

Cc1c(CC(=O)O)c(-c2ccccc2)nn1Cc1ccccc1S(=O)(=O)c1ccccc1
inhibition [2]: < 40% | inhibition [3]: < 40% | Papp B→A [4]: 17 ×10⁻⁶ cm/s | AUC(0-t) at 24 h [17]: 1960 ng·h/mL | half-life [18]: 288 min | solubility [8]: 3 µg/mL (≈ 6.72 µM) | Papp A→B [9]: 13 ×10⁻⁶ cm/s | logD [10]: 0.7 | Vd [19]: 1.6 L/kg | IC50 ([1]; read-out: IC50): 7 nM | pKa [14]: 4.2 | clearance [20]: 8.5 mL/min/kg | T1/2 [16]: 12 min | bioavailability [21]: 73% | fraction unbound [22]: < 0.001 | solubility [15]: 950 µg/mL (≈ 2130 µM) | fraction unbound [23]: 0.012

Cc1c(CC(=O)O)c(-c2ccccc2)nn1Cc1ccccc1Oc1ccccc1
inhibition [2]: < 40% | inhibition [3]: < 40% | IC50 ([1]; read-out: IC50): 2000 nM

Cc1c(CC(=O)O)c(-c2ccccc2)nn1C(C)c1ccccc1S(=O)(=O)c1ccccc1 (stereo not drawn)
IC50 ([1]; read-out: IC50): 2900 nM

Cc1c(CC(=O)O)c(-c2ccncc2)nn1C(c1ccc(F)cc1)c1ccc(F)cc1
inhibition [2]: < 40% | inhibition [3]: < 40% | IC50 ([1]; read-out: IC50): 46 nM | T1/2 [16]: 30 min

Cc1c(CC(=O)O)c(-c2ccccc2)nn1C(c1ccc(F)cc1)c1ccc(S(C)(=O)=O)cc1 (stereo not drawn)
IC50 ([1]; read-out: IC50): 5000 nM

Cc1c(CC(=O)O)c(-c2ccncc2)nn1Cc1ccccc1S(=O)(=O)c1ccccc1
IC50 ([1]; read-out: IC50): 4 nM | IC50 [24]: 66 nM

Cc1c(CC(=O)O)c(-c2ccccc2)nn1CC1CCCN1S(=O)(=O)c1ccccc1 (stereo not drawn)
IC50 ([1]; cho-k1): Not Active

Cc1c(CC(=O)O)c(-c2ccnc(F)c2)nn1C(c1ccc(F)cc1)c1ccc(F)cc1
IC50 ([1]; read-out: IC50): 310 nM

Cc1c(CC(=O)O)c(-c2ccccc2)nn1Cc1ccccc1-c1ccccc1
IC50 ([1]; read-out: IC50): 5000 nM

Cc1c(CC(=O)O)c(-c2ccc(O)nc2)nn1C(c1ccc(F)cc1)c1ccc(F)cc1
IC50 ([1]; cho-k1): Not Active

Cc1c(CC(=O)O)c(-c2ccccc2)nn1Cc1ccccc1C(=O)c1ccccc1
IC50 ([1]; read-out: IC50): 1400 nM

Cc1c(CC(=O)O)c(-c2ccccc2)nn1Cc1ccccc1Cc1ccccc1
inhibition [2]: < 40% | inhibition [3]: < 40% | IC50 ([1]; read-out: IC50): 100 nM

Cc1c(CC(=O)O)c(-c2ccccc2)nn1Cc1ccc(F)cc1S(=O)(=O)N1CCNCC1
IC50 ([1]; read-out: IC50): 5000 nM

Cc1c(CC(=O)O)c(-c2ccncc2)nn1Cc1ccc(F)cc1
IC50 ([1]; read-out: IC50): 1900 nM

Cc1c(CC(=O)O)c(-c2ccccc2)nn1Cc1ccccc1S(=O)(=O)N1CCOCC1
inhibition [2]: < 40% | inhibition [3]: < 40% | IC50 ([1]; read-out: IC50): 89 nM

Cc1c(CC(=O)O)c(-c2ccccc2)nn1-c1ccnc2ccccc12
IC50 ([1]; read-out: IC50): 5000 nM

Cc1nn(Cc2ccc3ccccc3n2)c(C)c1CC(=O)O
IC50 ([1]; read-out: IC50): > 5000 nM

Cc1c(Cc2ccccc2S(=O)(=O)c2ccccc2)c2cc(F)ccc2n1CC(=O)O
IC50 ([1]; read-out: IC50): 16 nM

Cc1c(CC(=O)O)c(-c2ccccc2)nn1Cc1ccc(S(C)(=O)=O)cc1
IC50 ([1]; cho-k1): Not Active

Cc1c(CC(=O)O)c(-c2ccccc2)nn1Cc1ccccc1CS(=O)(=O)c1ccccc1
IC50 ([1]; read-out: IC50): 490 nM
